In ChEMBL document CHEMBL4138099, “Design, synthesis and biological evaluation of uncharged catechol derivatives as selective inhibitors of PTP1B” (Eur J Med Chem, 2017):
pIC50: −log10 of the molar value. Active and inactive are the calls of the source. The calls are words filed in the database; no cut-off is given here.

Tests used:
[1] = target: T1, Tyrosine-protein phosphatase non-receptor type 1 (Homo sapiens, UniProt P18031); experiment: Inhibition of recombinant GST-tagged PTP1B catalytic domain (1 to 321 residues) (unknown origin) expressed in Escherichia coli BL21(DE3) using pNPP as substrate after 30 mins by spectrophotometer
T1 sequence (P18031 whole entry): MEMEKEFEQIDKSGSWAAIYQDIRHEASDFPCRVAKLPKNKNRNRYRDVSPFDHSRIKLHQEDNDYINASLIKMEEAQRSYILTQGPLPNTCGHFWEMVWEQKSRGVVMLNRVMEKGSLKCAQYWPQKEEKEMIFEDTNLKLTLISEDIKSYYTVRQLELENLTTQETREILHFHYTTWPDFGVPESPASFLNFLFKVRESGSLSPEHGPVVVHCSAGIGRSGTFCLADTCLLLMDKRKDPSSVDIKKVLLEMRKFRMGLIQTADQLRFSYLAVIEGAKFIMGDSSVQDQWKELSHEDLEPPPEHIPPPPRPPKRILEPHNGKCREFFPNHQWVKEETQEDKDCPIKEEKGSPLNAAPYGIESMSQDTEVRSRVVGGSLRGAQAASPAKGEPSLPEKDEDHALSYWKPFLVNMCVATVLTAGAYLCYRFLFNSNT
Outline: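 Assay at 37 °C, pH 7.5, in 10 mM Tris-HCl, 25 mM NaCl, 1 mM EDTA and 2 mM DTT, with 4 mM pNPP and 60 nM PTP1B. Inhibitor was added from DMSO at final 100 to 0.01 µM, and the reaction was started with enzyme. After 30 min it was stopped with 1 N NaOH and read at 405 nm. IC50 came from a sigmoidal fit of relative activity versus concentration.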

[2] = target: T2, Tyrosine-protein phosphatase non-receptor type 1 (Homo sapiens) (UniProt P18031); experiment: Inhibition of recombinant GST-tagged PTP1B catalytic domain (1 to 321 residues) (unknown origin) expressed in Escherichia coli BL21(DE3) at 1 mM using pNPP as substrate after 30 mins by spectrophotometric method relative to control
T2 sequence (whole entry): T1 sequence (P18031 whole entry)
Outline: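 PTP1B (60 nM) reacted with 4 mM pNPP at 37 °C and pH 7.5 in 10 mM Tris-HCl, 25 mM NaCl, 1 mM EDTA, 2 mM DTT. The compound was added from DMSO at 1% v/v. The reaction was started with enzyme and stopped with 1 N NaOH after 30 min. p-Nitrophenol was read at 405 nm, and activity was taken relative to control.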

[3] = target: T2, Tyrosine-protein phosphatase non-receptor type 1 (Homo sapiens); experiment: Competitive inhibition of recombinant GST-tagged PTP1B catalytic domain (1 to 321 residues) (unknown origin) expressed in Escherichia coli BL21(DE3) at 1 to 8 uM using varying levels of pNPP as substrate after 30 mins by spectrophotometric method
Outline: (§1)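 PTP1B-catalysed pNPP hydrolysis read by absorbance of p-nitrophenol at 405 nm, run with pNPP at 0.5, 1.0, 2.0, 4.0 and 8.0 mM, with and without inhibitor. Inhibition mode was assigned from double-reciprocal (1/v) plots.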

[4] = species: Homo sapiens; experiment: Selectivity ratio of IC50 for TCPTP (unknown origin) to IC50 for recombinant GST-tagged PTP1B catalytic domain (1 to 321 residues) (unknown origin)
[5] = target: T3, Tyrosine-protein phosphatase non-receptor type 2 (Homo sapiens, UniProt P17706); experiment: Inhibition of TCPTP (unknown origin) using pNPP as substrate after 30 mins by spectrophotometer
T3 sequence (P17706 whole entry): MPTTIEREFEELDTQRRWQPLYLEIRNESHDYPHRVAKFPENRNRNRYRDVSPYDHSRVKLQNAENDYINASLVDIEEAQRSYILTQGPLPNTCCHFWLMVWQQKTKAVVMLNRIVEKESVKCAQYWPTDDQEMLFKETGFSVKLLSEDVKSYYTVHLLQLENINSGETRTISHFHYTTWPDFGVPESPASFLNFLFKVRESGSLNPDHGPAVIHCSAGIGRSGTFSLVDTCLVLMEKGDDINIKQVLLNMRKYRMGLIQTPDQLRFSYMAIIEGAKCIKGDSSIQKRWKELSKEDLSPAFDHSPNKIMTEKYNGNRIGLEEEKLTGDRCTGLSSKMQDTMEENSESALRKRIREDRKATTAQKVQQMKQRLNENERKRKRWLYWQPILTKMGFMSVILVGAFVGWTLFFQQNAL

[6] = target: T4, Tyrosine-protein phosphatase non-receptor type 1 (Mus musculus) (UniProt P35821); experiment: Inhibition of PTP1B in mouse C2C12 cells assessed as increase in insulin stimulated IRS-1 phosphorylation at 2 uM preincubated for 1 hr followed by 100 nM insulin addition measured after 30 mins by immunoblot method; format: cell-based
T4 sequence (whole entry): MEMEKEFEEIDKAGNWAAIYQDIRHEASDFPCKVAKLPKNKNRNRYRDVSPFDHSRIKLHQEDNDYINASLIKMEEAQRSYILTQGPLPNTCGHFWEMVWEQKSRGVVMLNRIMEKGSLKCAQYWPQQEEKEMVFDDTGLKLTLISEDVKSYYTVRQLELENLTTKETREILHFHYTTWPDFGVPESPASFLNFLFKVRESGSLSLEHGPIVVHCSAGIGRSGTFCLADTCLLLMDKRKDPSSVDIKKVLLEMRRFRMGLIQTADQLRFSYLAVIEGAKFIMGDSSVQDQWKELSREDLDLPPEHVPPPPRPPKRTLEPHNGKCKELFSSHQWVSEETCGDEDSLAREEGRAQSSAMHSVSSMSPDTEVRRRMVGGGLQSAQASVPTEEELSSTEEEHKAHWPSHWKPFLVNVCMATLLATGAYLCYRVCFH
Outline: (§2)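 C2C12 myoblasts were grown in DMEM with 10% fetal calf serum and differentiated to myotubes in 10% horse serum. Myotubes were serum-starved 24 h, then given inhibitor at 0.5–4 µM in serum-free DMEM and stimulated with 100 nM insulin for 30 min at 37 °C. RIPA lysates (10 µg protein) were immunoblotted for phospho-proteins, detected by ECL and quantified by densitometry.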

[7] = target: T4, Tyrosine-protein phosphatase non-receptor type 1 (Mus musculus); experiment: Inhibition of PTP1B in mouse C2C12 cells assessed as increase in insulin stimulated IRbeta phosphorylation at 2 uM preincubated for 1 hr followed by 100 nM insulin addition measured after 30 mins by immunoblot method; format: cell-based; outline: as §2
[8] = target: T2, Tyrosine-protein phosphatase non-receptor type 1 (Homo sapiens); experiment: Competitive inhibition of recombinant GST-tagged PTP1B catalytic domain (1 to 321 residues) (unknown origin) expressed in Escherichia coli BL21(DE3) at 1 to 4 uM using varying levels of pNPP as substrate after 30 mins by spectrophotometric method; outline: as §1
[9] = target: T4, Tyrosine-protein phosphatase non-receptor type 1 (Mus musculus); experiment: Inhibition of PTP1B in mouse C2C12 cells assessed as increase in insulin stimulated AKT phosphorylation at 2 uM preincubated for 1 hr followed by 100 nM insulin addition measured after 30 mins by immunoblot method; format: cell-based; outline: as §2

| Compound | pIC50 [1] | further results |
| --- | --- | --- |
| O=C(CSc1nnc(-c2ccc(O)c(O)c2)o1)Oc1ccc(Br)cc1 | 3.94 |  |
| COC(=O)CSc1nnc(-c2ccc(O)c(O)c2)o1 | 4.45 |  |
| O=C(CSc1nnc(-c2ccc(O)c(O)c2)o1)Oc1ccc(OCc2ccccc2)cc1 | 5.11 |  |
| O=C(CSc1nnc(-c2ccc(O)c(O)c2)o1)Oc1ccc(Oc2ccccc2)cc1 | 5.03 |  |
| O=Cc1ccc(O)c(O)c1 |  | inhibition [2]: 29% |
| CCOc1ccc(Oc2ccc(OC(=O)CSc3nnc(-c4ccc(O)c(O)c4)o3)cc2)cc1 | 4.77 |  |
| CCOc1ccc(Oc2ccc(-c3cnc(-c4ccc(O)c(O)c4)o3)cc2)cc1 | 4.68 |  |
| Oc1ccc(-c2nnc(SCc3ccccc3)o2)cc1O | 4.50 |  |
| COCCc1ccc(Oc2ccc(OC(=O)CSc3nnc(-c4ccc(O)c(O)c4)o3)cc2)cc1 | 4.64 |  |
| CCOc1ccc(OC(=O)CSc2nnc(-c3ccc(O)c(O)c3)o2)cc1 | 5.10 |  |
| COCCc1ccc(Oc2ccc(-c3cnc(-c4ccc(O)c(O)c4)o3)cc2)cc1 | 4.72 |  |
| O=C(CSc1nnc(-c2ccc(O)c(O)c2)o1)Oc1ccccc1 | 5.09 |  |
| O=C(CSc1nnc(-c2ccc(O)c(O)c2)o1)Oc1ccc(Oc2ccc(OCc3ccccc3)cc2)cc1 | 4.67 |  |
| CC(C)c1ccc(Oc2ccc(OC(=O)CSc3nnc(-c4ccc(O)c(O)c4)o3)cc2)cc1 | 4.96 |  |
| O=C(CSc1nnc(-c2ccc(O)c(O)c2)o1)c1ccccc1 | 4.81 |  |
| CC(C)(C)c1ccc(Oc2ccc(OC(=O)CSc3nnc(-c4ccc(O)c(O)c4)o3)cc2)cc1 | 4.98 |  |
| O=C(CSc1nnc(-c2ccc(O)c(O)c2)o1)Oc1ccc(C(F)(F)F)cc1 | 4.67 |  |

The remaining molecules from weak to strong by pIC50 [1], led by results:

| pIC50 [1] | Compound | further results |
| --- | --- | --- |
| 5.13 | CC(C)c1ccc(Oc2ccc(-c3cnc(-c4ccc(O)c(O)c4)o3)cc2)cc1 |  |
| 5.16 | COc1ccc(Oc2ccc(-c3cnc(-c4ccc(O)c(O)c4)o3)cc2)cc1 |  |
| 5.20 | Oc1ccc(-c2ncc(-c3ccc(Oc4ccc(-c5ccccc5)cc4)cc3)o2)cc1O | Ratio IC50 [4]: 0.8; pIC50 [5]: 5.30 |
| 5.22 | COc1ccc(OC(=O)CSc2nnc(-c3ccc(O)c(O)c3)o2)cc1 | Ratio IC50 [4]: > 16.6; pIC50 [5]: < 4.00 |
| 5.32 | Cc1ccc(OC(=O)CSc2nnc(-c3ccc(O)c(O)c3)o2)cc1 |  |
| 5.41 | Cc1ccc(Oc2ccc(C(=O)CSc3nnc(-c4ccc(O)c(O)c4)o3)cc2)cc1 | Ratio IC50 [4]: 2.24; pIC50 [5]: 5.06 |
| 5.44 | CCC(C)(C)c1ccc(Oc2ccc(-c3cnc(-c4ccc(O)c(O)c4)o3)cc2)cc1 |  |
| 5.58 | Oc1ccc(-c2ncc(-c3ccc(Oc4ccccc4)cc3)o2)cc1O |  |
| 6.09 | Cc1ccc(Oc2ccc(-c3cnc(-c4ccc(O)c(O)c4)o3)cc2)cc1 | inhibition [3]: Active |
| 6.31 | CC(C)(C)c1ccc(Oc2ccc(-c3cnc(-c4ccc(O)c(O)c4)o3)cc2)cc1 | Ratio IC50 [4]: 27.3; pIC50 [5]: 4.88; inhibition [6]: Active; inhibition [7]: Active; inhibition [8]: Active; inhibition [9]: Active |
